Columns and labels:
[1] = target: T1, Casein kinase II (Homo sapiens) (UniProt P67870+P68400+P19784); assay: Residual activity of human CK2 at 30 uM; format: protein-complex assay
Casein kinase II [2] = target: T2, Casein kinase II (Homo sapiens, UniProt P19784+P67870+P68400); assay: Inhibition of human CK2; format: protein-complex assay
Casein kinase II [3] = target: T2, Casein kinase II; assay: Binding affinity to human CK2 in presence of ATP; format: protein-complex assay
Method in brief: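 Ki obtained from Lineweaver-Burk plots of CK2 activity measured at varied ATP and inhibitor concentrations (inhibitor 0 to 0.5 µM). Activity was read by the radiometric phosphocellulose peptide assay.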

[4] = target: T1, Casein kinase II (Homo sapiens); assay: Residual activity of CK2 at 10 uM in presence of 100 uM ATP relative to control; format: protein-complex assay
[5] = target: Rho-associated protein kinase 1 (Homo sapiens) (UniProt Q13464); assay: Residual activity of ROCK1 at 10 uM in presence of 100 uM ATP relative to control
Sequence of Rho-associated protein kinase 1 (Homo sapiens) (Q13464 2-1354 limits assumed): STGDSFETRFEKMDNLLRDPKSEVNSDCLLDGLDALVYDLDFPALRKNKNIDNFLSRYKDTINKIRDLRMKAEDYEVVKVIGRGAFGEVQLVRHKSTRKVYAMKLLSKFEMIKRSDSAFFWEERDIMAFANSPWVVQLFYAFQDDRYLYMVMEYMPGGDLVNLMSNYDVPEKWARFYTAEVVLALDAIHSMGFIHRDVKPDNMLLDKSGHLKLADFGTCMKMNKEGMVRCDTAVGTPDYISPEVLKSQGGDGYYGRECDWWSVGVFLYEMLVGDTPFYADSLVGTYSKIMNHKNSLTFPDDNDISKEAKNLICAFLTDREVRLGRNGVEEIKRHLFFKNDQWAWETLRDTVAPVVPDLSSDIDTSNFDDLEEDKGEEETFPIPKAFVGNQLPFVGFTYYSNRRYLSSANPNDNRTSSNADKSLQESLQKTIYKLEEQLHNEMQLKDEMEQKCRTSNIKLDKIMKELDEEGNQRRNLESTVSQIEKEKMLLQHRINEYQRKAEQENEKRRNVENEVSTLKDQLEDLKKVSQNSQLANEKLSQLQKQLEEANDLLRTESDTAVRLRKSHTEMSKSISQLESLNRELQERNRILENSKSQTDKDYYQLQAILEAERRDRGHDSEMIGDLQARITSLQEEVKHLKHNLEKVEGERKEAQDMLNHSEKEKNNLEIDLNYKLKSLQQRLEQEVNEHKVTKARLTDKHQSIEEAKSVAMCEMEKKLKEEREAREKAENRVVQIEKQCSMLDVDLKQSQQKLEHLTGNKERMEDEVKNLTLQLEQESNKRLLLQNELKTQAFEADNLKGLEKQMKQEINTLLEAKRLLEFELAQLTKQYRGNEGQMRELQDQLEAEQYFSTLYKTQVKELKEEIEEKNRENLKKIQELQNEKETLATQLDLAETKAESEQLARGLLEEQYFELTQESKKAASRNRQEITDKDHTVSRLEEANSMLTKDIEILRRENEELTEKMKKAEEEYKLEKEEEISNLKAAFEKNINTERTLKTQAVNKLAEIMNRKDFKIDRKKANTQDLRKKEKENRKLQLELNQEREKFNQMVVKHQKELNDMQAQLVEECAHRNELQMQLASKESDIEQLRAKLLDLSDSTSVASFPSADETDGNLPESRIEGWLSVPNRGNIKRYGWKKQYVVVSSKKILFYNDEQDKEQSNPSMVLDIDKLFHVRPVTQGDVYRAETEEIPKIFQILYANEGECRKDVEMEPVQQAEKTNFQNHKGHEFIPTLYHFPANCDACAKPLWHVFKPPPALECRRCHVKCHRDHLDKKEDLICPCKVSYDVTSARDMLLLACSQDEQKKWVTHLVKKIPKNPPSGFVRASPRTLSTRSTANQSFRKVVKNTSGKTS

[6] = target: Mitogen-activated protein kinase 10 (Homo sapiens) (UniProt P53779); assay: Residual activity of JNK3 at 10 uM in presence of 100 uM ATP relative to control
Sequence of Mitogen-activated protein kinase 10 (Homo sapiens) (P53779 whole entry): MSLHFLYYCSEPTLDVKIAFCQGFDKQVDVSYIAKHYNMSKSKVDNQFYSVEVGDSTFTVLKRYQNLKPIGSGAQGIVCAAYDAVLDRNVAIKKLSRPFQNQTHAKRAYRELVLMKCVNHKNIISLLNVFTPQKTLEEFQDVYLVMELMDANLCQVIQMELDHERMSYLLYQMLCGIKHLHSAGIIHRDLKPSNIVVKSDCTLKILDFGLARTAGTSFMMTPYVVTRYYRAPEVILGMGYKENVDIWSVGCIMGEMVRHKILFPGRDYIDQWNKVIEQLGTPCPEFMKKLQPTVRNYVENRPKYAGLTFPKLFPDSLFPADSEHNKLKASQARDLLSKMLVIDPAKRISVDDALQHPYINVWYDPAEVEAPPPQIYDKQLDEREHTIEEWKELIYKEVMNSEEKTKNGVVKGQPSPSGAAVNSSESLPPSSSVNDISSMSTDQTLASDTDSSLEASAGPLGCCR

[7] = target: Tyrosine-protein kinase Lck (Homo sapiens) (UniProt P06239); assay: Residual activity of p56LCK at 10 uM in presence of 100 uM ATP relative to control
Sequence of Tyrosine-protein kinase Lck (Homo sapiens) (P06239 2-509 limits assumed): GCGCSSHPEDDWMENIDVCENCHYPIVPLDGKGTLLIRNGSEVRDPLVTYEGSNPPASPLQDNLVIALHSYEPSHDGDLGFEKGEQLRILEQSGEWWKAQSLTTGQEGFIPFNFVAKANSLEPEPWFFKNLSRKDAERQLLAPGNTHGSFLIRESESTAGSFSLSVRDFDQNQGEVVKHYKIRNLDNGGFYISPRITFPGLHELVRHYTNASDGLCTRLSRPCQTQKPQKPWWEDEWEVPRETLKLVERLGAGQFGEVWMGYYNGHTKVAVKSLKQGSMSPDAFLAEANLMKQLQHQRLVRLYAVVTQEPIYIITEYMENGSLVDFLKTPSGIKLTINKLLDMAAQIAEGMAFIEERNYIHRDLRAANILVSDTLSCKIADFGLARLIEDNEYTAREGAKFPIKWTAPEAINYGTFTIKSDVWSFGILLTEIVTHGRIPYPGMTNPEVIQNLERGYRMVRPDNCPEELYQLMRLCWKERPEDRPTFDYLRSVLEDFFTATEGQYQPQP

[8] = target: Dual specificity tyrosine-phosphorylation-regulated kinase 1A (Homo sapiens) (UniProt Q13627); assay: Residual activity of DYRK1a at 10 uM in presence of 100 uM ATP relative to control
[9] = target: Ribosomal protein S6 kinase alpha-5 (Homo sapiens) (UniProt O75582); assay: Residual activity of MSK1 at 10 uM in presence of 100 uM ATP relative to control
Sequence of Ribosomal protein S6 kinase alpha-5 (Homo sapiens) (O75582 whole entry, looked up): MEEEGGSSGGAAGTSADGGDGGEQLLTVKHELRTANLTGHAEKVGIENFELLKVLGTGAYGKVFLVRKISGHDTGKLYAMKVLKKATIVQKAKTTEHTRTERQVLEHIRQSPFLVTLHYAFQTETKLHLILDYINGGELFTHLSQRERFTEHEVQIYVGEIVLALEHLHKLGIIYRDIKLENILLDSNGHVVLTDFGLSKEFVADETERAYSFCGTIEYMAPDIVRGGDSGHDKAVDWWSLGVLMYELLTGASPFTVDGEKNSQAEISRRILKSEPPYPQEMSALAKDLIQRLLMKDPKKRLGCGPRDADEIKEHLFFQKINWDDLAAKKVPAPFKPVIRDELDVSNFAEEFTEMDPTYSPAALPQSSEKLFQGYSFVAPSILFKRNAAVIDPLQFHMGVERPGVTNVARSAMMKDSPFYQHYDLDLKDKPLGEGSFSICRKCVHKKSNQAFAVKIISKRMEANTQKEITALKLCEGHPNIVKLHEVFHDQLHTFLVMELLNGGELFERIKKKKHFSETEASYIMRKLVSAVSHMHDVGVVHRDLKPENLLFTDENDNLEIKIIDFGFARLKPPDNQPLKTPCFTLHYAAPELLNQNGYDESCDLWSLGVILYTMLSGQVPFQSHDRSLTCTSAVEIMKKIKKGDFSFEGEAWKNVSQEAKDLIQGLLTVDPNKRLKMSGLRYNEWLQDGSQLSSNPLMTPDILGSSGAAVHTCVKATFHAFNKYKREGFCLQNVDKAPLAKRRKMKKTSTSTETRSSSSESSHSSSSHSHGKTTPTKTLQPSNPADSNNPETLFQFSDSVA

[10] = target: Glycogen synthase kinase-3 (Homo sapiens) (UniProt P49840+P49841); assay: Residual activity of GSK3 at 10 uM in presence of 100 uM ATP relative to control; format: protein assay
[11] = target: Cyclin-dependent kinase 5 (Homo sapiens) (UniProt Q00535); assay: Residual activity of CDK5 at 10 uM in presence of 100 uM ATP relative to control
Sequence of Cyclin-dependent kinase 5 (Homo sapiens) (Q00535 whole entry, looked up): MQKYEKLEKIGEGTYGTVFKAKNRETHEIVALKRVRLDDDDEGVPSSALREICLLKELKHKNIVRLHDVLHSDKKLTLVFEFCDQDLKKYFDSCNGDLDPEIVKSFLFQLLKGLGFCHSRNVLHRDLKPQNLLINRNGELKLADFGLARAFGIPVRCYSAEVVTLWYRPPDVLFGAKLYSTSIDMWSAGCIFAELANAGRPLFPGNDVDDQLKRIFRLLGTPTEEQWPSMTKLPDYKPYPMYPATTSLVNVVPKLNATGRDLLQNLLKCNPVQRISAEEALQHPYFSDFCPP

T2 sequence (P67870 whole entry): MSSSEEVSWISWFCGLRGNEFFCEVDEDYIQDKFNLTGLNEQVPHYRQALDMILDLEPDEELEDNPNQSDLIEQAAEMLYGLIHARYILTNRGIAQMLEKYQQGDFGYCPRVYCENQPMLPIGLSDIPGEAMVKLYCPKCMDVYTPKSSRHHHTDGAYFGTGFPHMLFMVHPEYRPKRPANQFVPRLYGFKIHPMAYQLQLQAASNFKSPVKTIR
T2 sequence (P68400 whole entry): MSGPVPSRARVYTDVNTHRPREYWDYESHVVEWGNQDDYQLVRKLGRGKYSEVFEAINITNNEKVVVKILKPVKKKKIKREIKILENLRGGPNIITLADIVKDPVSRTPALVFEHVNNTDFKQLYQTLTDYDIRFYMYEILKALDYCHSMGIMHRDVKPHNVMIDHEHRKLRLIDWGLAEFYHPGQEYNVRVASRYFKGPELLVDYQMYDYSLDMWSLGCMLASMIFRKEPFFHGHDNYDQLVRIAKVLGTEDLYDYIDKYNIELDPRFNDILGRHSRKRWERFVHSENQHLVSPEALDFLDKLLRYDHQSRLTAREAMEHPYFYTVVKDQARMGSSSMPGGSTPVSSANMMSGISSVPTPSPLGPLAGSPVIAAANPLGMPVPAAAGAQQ
T2 sequence (P19784 whole entry): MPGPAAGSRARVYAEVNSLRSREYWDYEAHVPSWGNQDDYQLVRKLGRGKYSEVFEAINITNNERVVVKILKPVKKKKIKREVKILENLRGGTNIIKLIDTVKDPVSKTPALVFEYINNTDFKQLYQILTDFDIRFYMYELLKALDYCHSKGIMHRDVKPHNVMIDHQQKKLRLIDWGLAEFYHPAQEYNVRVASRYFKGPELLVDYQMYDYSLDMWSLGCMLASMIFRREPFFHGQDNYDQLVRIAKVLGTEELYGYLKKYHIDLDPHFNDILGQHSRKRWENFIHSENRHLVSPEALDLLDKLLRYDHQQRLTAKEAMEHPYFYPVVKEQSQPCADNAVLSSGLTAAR

Row | SMILES | Activity [1] [%] | also measured
1 | O=C(O)c1cnc2c(Cl)cc(Cl)cc2c1O | 64 | 
2 | O=C(O)c1cnc2c(Br)cccc2c1O | 42 | 
3 | COc1cccc2c(O)c(C(=O)O)cnc12 | 92 | 
4 | O=C(O)c1cnc2c(Cl)cccc2c1O | 37 | 
5 | Cc1c(Cl)ccc2c(O)c(C(=O)O)cnc12 | 15 | IC50 (Casein kinase II [2]): 2000 nM
6 | O=C(O)c1cnc2c(Cl)c(Cl)ccc2c1O | 12.5 | 
7 | CC1COc2c(N3CCN(C)CC3)c(F)cc3c(=O)c(C(=O)O)cn1c23 (stereo not given) | 100 | 
8 | O=C(O)c1cnc2cc(Cl)cc(Cl)c2c1O | 70 | 
9 | Cc1ccc(C)c2c(O)c(C(=O)O)cnc12 | 32 | 
10 | CCc1cccc2c(O)c(C(=O)O)cnc12 | 86 | 
11 | CCOc1cccc2c(O)c(C(=O)O)cnc12 | 103 | 
12 | CC(C)Oc1cccc2c(O)c(C(=O)O)cnc12 | 93 | 
13 | O=C(O)c1cnc2c(C(=O)O)cccc2c1O | 73 | 
14 | Cc1ccc2c(c1)c(=O)c(C(=O)O)cn2C | 100 | 
15 | Cc1cc(C)c2c(c1)c(=O)c(C(=O)O)cn2C | 102 | 
16 | COc1cc(OC)c2ncc(C(=O)O)c(O)c2c1 | 99 | 
17 | O=C(O)c1c[nH]c2c(Cl)c(Cl)ccc2c1=O |  | IC50 (Casein kinase II [2]): 800 nM
18 | Cc1cc(C)c2ncc(C(=O)O)c(O)c2c1 | 63 | 
19 | CC1COc2c(F)c(F)cc3c(=O)c(C(=O)O)cn1c23 (stereo not given) | 88 | 
20 | CC(C)c1cccc2c(O)c(C(=O)O)cnc12 | 95 | 
21 | Cn1cc(C(=O)O)c(=O)c2ccccc21 | 106 | 
22 | O=C(O)c1cnc2c(Cl)cc(Cl)c(Cl)c2c1O | 2.6 | IC50 (Casein kinase II [2]): 300 nM; Ki (Casein kinase II [3]): 60 nM; Activity [4]: 11%; Activity [5]: 85%; Activity [6]: 74%; Activity [7]: 87%; Activity [8]: 35%; Activity [9]: 71%; Activity [10]: > 50%; Activity [11]: > 50%
23 | O=C(O)c1cnc2cc3c(cc2c1O)OCCO3 | 81 | 
24 | Cc1ccc2c(O)c(C(=O)O)cnc2c1C | 56 | IC50 (Casein kinase II [2]): ≥ 33000 nM
25 | O=C(O)c1cnc2c(ccc3ccccc32)c1O | 4.5 | IC50 (Casein kinase II [2]): 1000 nM; Ki (Casein kinase II [3]): 280 nM; Activity [4]: 25%; Activity [5]: 78%; Activity [6]: 81%; Activity [7]: 80%; Activity [8]: 85%; Activity [9]: 89%; Activity [10]: > 50%; Activity [11]: > 50%

More lines, main results first:

Row | Activity [1] [%] | SMILES | also measured
26 | 107 | CCOc1ccc2ncc(C(=O)O)c(O)c2c1 | 
27 | 70 | O=C(O)c1cnc2c(F)cccc2c1O | 
28 | 78 | O=C(O)c1cnc2cc(C(F)(F)F)ccc2c1O | 
29 | 101 | COc1ccc2ncc(C(=O)O)c(O)c2c1 | 
30 | 74 | Cc1cccc2c(O)c(C(=O)O)cnc12 | 
31 | 91 | O=C(O)c1ccc2ncc(C(=O)O)c(O)c2c1 | 
32 | 89 | O=C(O)c1cnc2ccc(Oc3ccccc3)cc2c1O | 
33 | 74 | O=C(O)c1ccc2c(O)c(C(=O)O)cnc2c1 | 
34 | 75 | O=C(O)c1cnc2ccc(Cl)cc2c1O | 
35 | 80 | CCCOc1ccc2ncc(C(=O)O)c(O)c2c1 | 
36 | 75 | CN(C)c1ccc2ncc(C(=O)O)c(O)c2c1 | 
37 | 103 | O=C(O)c1cnc2ccccc2c1O | 
38 | 85 | O=C(O)c1cnc2ccc(I)cc2c1O | 
39 | 72 | O=C(O)c1cnc2ccc(F)cc2c1O | 
40 | 76 | O=C(O)c1cnc2ccc(Br)cc2c1O | 
41 | 100 | CC(=O)c1ccc2ncc(C(=O)O)c(O)c2c1 | 
42 | 87 | CCCCc1ccc2ncc(C(=O)O)c(O)c2c1 | 
43 | 100 | Cc1ccc2ncc(C(=O)O)c(O)c2c1 | 

— ChEMBL document CHEMBL1137306, “Evaluation of 3-carboxy-4(1H)-quinolones as inhibitors of human protein kinase CK2” (J Med Chem, 2006)
